Only some compounds are listed: those with a hit (about 2.6% of all), similar ones and a draw of the others.
ABHD4 inh = ABHD4 inhibitors, primary screen, biochemical, fluorescence polarization, mouse. (Lyso)-N-acylphosphatidylethanolamine lipase (Mus musculus), Q8VD66. inhibition, % at 8.92 µM. purified mABHD4, FP-Rh probe fluorescence polarization. 370,000 compounds, 0.54% hits;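 active means inhibition exceeding the mean over every tested compound plus 3 SD, cut at about 30% in these data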
Target sequence (Q8VD66 whole entry, looked up): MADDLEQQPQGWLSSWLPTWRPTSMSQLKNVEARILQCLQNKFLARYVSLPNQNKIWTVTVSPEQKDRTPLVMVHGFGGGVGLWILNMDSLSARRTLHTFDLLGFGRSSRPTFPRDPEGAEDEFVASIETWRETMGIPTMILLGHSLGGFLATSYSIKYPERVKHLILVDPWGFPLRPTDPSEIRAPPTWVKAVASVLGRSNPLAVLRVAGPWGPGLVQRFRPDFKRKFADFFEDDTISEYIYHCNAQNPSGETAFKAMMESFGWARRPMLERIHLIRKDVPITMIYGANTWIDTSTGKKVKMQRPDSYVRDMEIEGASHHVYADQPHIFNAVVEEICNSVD
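Material: mouse ABHD4 enzyme, wild type; Benchmarks: S159A mutant high control, sample median low control; Buffer or medium: HEPES pH 7.0, NaCl, Pluronic buffer; Signal: fluorescence polarization; Read-out: percent inhibition of probe binding, normalized to plate controls; Timing: pre-incubation 45 min, probe exposure 60 min, at 25 °C; Dosing: 8.92 µM, single dose.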
HTRA1 inh = HTRA1 serine protease inhibitors, primary screen, biochemical, fluorescence polarization, HTS; AID 504803, 2011; Q92743; 340,000 compounds, 0.5% hits; recombinant HTRA1, FP-rhodamine activity-based probe; inhibition, % at 5.96 µM; in the data active means inhibition above about 36%
PRMT1 inh = PRMT1 methyltransferase inhibitors, primary screen, biochemical, fluorescence polarization. recombinant PRMT1, activity-based probe fluorescence polarization. inhibition, % at 2.79 µM. 370,000 compounds, 1.3% hits. AID 652257, 2013;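 active means inhibition above about 21% made by adding two undisclosed values, limit read from the data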
TCR CD3 inh = inhibitors of human TCR-CD3 interaction, primary screen, biochemical, fluorescence, TAMRA-labeled TCR probe; 360,000 compounds, 0.37% hits; AID 651800, 2012; inhibition, % at 9.4 µM; T-cell receptor (TCR);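 further: recombinant mutant TCR 2C K166C tagged with TAMRA read by polarization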
SIAE primary = human SIAE inhibitors, primary screen, biochemical, fluorescence polarization, FP-Rh probe, 1536-well HTS | AID 1053197, 2014 | 370,000 compounds, 0.69% hits | inhibition, % at 9.66 µM | SIAE FP-Rh probe binding | Sialate O-acetylesterase (Homo sapiens), Q9HAT2;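 active means inhibition above a cutoff: mean of compounds within the control limits plus 3 SD of those, cut at about 17% in these data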
HTRA1 inh conf = HTRA1 protease inhibitors, retest, confirmation, biochemical, fluorescence polarization; shares compounds with HTRA1 inh; recombinant HTRA1, FP-rhodamine activity-based probe; inhibition, % at 5.96 µM; 1,600 compounds, 66% hits; AID 540248, 2011;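 active means mean inhibition over three repeats above a set limit taken from the earlier primary screen, cut at about 37% in these data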;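 further: inhibitors block probe binding so polarization drops and inhibition rises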
BSA probe FL = compounds interfering with TAMRA-BSA probe, counter-screen for TCR-CD3 interaction inhibitor project, biochemical, fluorescence, TAMRA-labeled BSA; shares compounds with TCR CD3 inh; TAMRA-labeled BSA probe fluorescence counterscreen; inhibition, % at 9.4 µM; 1,200 compounds, 10% hits; AID 652035, 2013; in the data active means inhibition above about 23%
TCR-CD3 conf = TCR-CD3 interaction inhibitors, retest, confirmation, biochemical, fluorescence, TAMRA-labeled TCR probe; AID 652036, 2013; 1,200 compounds, 48% hits; inhibition, % at 9.4 µM; TAMRA-labeled TCR probe fluorescence binding assay; shares compounds with TCR CD3 inh
PRMT1 inh conf = PRMT1 methyltransferase inhibitors, confirmation, biochemical, fluorescence polarization, triplicate; shares compounds with PRMT1 inh; recombinant His-PRMT1, activity-based probe fluorescence polarization; inhibition, % at 2.79 µM; 3,300 compounds, 42% hits; AID 687036, 2013;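 active means mean inhibition across replicates above the hit cutoff derived for the earlier primary screen, cut at about 22% in these data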
ABHD4 confirm = ABHD4 inhibitors, retest, confirmation, biochemical, fluorescence polarization, mouse. shares compounds with ABHD4 inh. purified mABHD4, FP-Rh probe fluorescence polarization. inhibition, % at 8.92 µM. 1,800 compounds, 55% hits. AID 720658, 2013;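 active means mean inhibition across replicates above the hit cutoff set in the primary screen, cut at about 30% in these data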
Each line names hits and unclear results; the compound was inactive in the other large screens (follow-up assays come after a bar, where shown). Unless noted, no stated cut-off is given here; in the data, active means inhibition above about 19%; inactive means the rest.

CCCCCC(=O)N/N=C/c1ccc([N+](=O)[O-])o1	none
CC(Nc1cccc2ccccc12)C(=O)N/N=C/c1ccc([N+](=O)[O-])cc1 (stereo not given)	none
Cc1ccc(-c2cc(-c3nnc(SCC(=O)N4CCOCC4)n3N)[nH]n2)cc1	none (no result: HTRA1 inh, TCR CD3 inh)
O=C(N[C@@H](Cc1ccccc1)C(=O)N1CCC2CCN(S(=O)(=O)c3ccccc3)CC21)[C@@H]1CCCN1 (stereo not given in full)	none (no result: HTRA1 inh, TCR CD3 inh)
N#C/C(N=Nc1ccccc1O)=N\Nc1ccccc1O	ABHD4 inh 67, HTRA1 inh 68 | HTRA1 inh conf 71 | ABHD4 confirm 110
COCCNC(=S)N1C[C@H]2CON(C)[C@H]2C[C@H]1c1ccccc1Br	none (no result: HTRA1 inh)
Cc1ccc(/C=C/C(=O)Nc2cccnc2)o1	none
COc1ccc(Nc2nc(-c3ccccc3)nc3ccccc23)cc1	none
CCOC(=O)[C@@]12CCC3=C1N(CCC3)C(=O)[C@H](CC(=O)N1CCN(C(=O)C3CC3)CC1)C2	none (no result: HTRA1 inh, TCR CD3 inh)
O=C1C=C(NCCc2cc(Br)c(O)c(Br)c2)C(=O)c2ncccc21	ABHD4 inh 48, HTRA1 inh 53, TCR CD3 inh 26 | HTRA1 inh conf 43 | BSA probe FL inactive | TCR-CD3 conf 25 | ABHD4 confirm 51
CC1=CC(C)(C)Nc2ccc(Cc3ccc4c(c3)C(C)=CC(C)(C)N4)cc21	ABHD4 inh 31.2, HTRA1 inh 50.6 | HTRA1 inh conf 36.7 | ABHD4 confirm 32.9
NC(=O)NC(=O)C(Nc1ccc(N2CCCCC2)cc1)c1ccccc1 (stereo not given)	ABHD4 inh 40, HTRA1 inh 52 | HTRA1 inh conf inactive | ABHD4 confirm inactive
CCn1c(SCC(=O)c2ccc(O)c(O)c2)nnc1-c1ccccc1OC	HTRA1 inh 38, TCR CD3 inh 29 | HTRA1 inh conf 44 | BSA probe FL inactive | TCR-CD3 conf 31
CCOc1ccc2noc3c2c1C(=O)c1ccccc1-3	ABHD4 inh 58, HTRA1 inh 49, PRMT1 inh 150, SIAE primary 17 | HTRA1 inh conf inactive | ABHD4 confirm inactive
CS(=O)(=O)N1CCSC1c1ccc(Br)cc1 (stereo not given)	none
COc1ccccc1NS(=O)(=O)c1ccc(N/N=C/C=C/c2ccccc2[N+](=O)[O-])c([N+](=O)[O-])c1	none
Cc1c2ccccc2nc2c(F)c(NCCO)c(F)c(F)c12	ABHD4 inh 58, HTRA1 inh 67, PRMT1 inh 27 | HTRA1 inh conf inactive | ABHD4 confirm 52
Cc1ccc(C(=O)NC2CCCCN(C(C)C)C2=O)cc1 (stereo not given)	none (no result: HTRA1 inh, TCR CD3 inh)
COc1ccc(C2OC34CCCCC3C(C#N)(C#N)C2(C#N)C(=N)O4)cc1 (stereo not given)	ABHD4 inh 34, HTRA1 inh 36, TCR CD3 inh 27 | HTRA1 inh conf 43 | BSA probe FL 65 | TCR-CD3 conf 44 | ABHD4 confirm 52
N#CCC[C@H]1CC[C@]2(CCCN(C(=O)c3ccc4ccccc4n3)C2)O1	none (no result: HTRA1 inh, TCR CD3 inh)
